Laboratory results: ChEMBL document CHEMBL3112554, “Discovery of simplified N²-substituted pyrazolo[3,4-d]pyrimidine derivatives as novel adenosine receptor antagonists: efficient synthetic approaches, biological evaluations and molecular docking studies” (Bioorg Med Chem, 2014)

How the values were obtained:
Homo sapiens [1] = organism: Homo sapiens; experiment: Selectivity ratio of Ki for human adenosine A3 receptor to Ki for human adenosine A2A receptor
Homo sapiens [2] = organism: Homo sapiens; experiment: Selectivity ratio of Ki for human adenosine A2A receptor to Ki for human adenosine A3 receptor
How it was run: (§1)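 Ratios of Ki values from displacement assays in CHO cells (3 h, room temperature). The hA1 Ki ([3H]CCPA) or the hA2A Ki ([3H]NECA) was divided by the hA3 Ki ([3H]HEMADO). Each Ki is a geometric mean of n = 3–6.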

Adenosine receptor A3 = molecular target: T1, Adenosine receptor A3 (Homo sapiens, UniProt P0DMS8); experiment: Displacement of [3H]-HEMADO from human adenosine A3 receptor expressed in CHO cells after 3 hrs by topcount scintillation counting analysis; format: cell-based
T1 sequence (P0DMS8 whole entry): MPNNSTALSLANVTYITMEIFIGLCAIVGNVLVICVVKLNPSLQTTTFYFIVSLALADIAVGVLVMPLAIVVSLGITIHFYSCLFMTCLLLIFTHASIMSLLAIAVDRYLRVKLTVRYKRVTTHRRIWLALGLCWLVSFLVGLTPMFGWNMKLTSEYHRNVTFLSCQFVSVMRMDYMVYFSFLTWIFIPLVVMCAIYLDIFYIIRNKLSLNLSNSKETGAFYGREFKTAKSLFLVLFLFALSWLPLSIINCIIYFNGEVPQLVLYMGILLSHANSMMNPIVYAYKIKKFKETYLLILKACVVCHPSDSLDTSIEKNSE
How it was run: (§2)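 Radioligand binding to membranes from CHO cells expressing the human receptor, run for 3 h at room temperature. Radioligands were [3H]CCPA for hA1, [3H]NECA for hA2A and [3H]HEMADO for hA3. Nonspecific binding was defined with 1 mM theophylline (hA1) or 100 µM R-PIA (hA2A, hA3). Bound ligand was separated by GF/B filtration and counted. Ki came from nonlinear fitting of competition curves using Cheng-Prusoff, as geometric means of n = 3–6 with 95% CI.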

Adenosine receptor A2b = molecular target: T2, Adenosine receptor A2b (Homo sapiens, UniProt P29275); experiment: Antagonist activity at human adenosine A2B receptor expressed in CHO cells assessed as inhibition of NECA-induced adenylyl cyclase activity after 20 mins in presence of [alpha-32P]ATP; format: functional, cell-based
T2 sequence (P29275 whole entry): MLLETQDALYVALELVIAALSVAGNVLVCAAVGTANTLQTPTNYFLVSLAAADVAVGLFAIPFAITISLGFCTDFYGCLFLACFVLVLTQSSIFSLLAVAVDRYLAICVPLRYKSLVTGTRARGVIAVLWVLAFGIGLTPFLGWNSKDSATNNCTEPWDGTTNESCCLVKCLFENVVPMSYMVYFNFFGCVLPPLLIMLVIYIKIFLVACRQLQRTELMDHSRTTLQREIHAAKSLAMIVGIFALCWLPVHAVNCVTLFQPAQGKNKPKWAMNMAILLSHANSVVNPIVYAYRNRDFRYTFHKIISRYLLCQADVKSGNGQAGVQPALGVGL
How it was run: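 Membranes from CHO cells transfected with the human A2B receptor were incubated for 20 min with 100 nM NECA, 150,000 cpm [α-32P]ATP and test compound at several concentrations. The incubation mixture contained no EGTA and no NaCl. Ki was derived from concentration-dependent inhibition of NECA-stimulated adenylyl cyclase activity (n = 3–6).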

Adenosine receptor A2a = Adenosine receptor A2a (Homo sapiens, UniProt P29274); experiment: Displacement of [3H]-NECA from human adenosine A2A receptor expressed in CHO cells after 3 hrs by topcount scintillation counting analysis; format: cell-based; how it was run: as §2
Sequence of Adenosine receptor A2a (P29274 whole entry): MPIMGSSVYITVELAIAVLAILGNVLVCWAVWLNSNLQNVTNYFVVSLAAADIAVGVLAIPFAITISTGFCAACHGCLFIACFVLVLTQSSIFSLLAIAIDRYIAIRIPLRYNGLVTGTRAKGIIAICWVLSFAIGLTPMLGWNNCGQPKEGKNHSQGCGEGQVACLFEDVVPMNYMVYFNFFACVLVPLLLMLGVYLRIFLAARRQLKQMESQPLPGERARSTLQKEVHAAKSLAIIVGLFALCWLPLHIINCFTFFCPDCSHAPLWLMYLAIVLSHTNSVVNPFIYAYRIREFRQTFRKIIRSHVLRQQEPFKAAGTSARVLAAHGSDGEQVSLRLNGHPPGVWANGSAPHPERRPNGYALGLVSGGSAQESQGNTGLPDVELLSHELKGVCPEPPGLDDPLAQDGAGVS

Adenosine receptor A1 = molecular target: T3, Adenosine receptor A1 (Homo sapiens, UniProt P30542); experiment: Displacement of [3H]-CCPA from human adenosine A1 receptor expressed in CHO cells after 3 hrs by topcount scintillation counting analysis; format: cell-based; how it was run: as §2
T3 sequence (P30542 whole entry): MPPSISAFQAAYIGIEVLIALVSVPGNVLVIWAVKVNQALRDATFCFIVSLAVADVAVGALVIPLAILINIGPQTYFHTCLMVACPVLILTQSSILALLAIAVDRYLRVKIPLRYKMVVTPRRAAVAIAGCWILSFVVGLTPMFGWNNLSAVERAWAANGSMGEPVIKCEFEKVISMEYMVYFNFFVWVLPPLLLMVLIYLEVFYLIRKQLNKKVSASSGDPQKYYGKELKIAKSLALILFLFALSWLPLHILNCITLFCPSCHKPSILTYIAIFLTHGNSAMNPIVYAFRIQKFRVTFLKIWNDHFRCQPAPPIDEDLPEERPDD

[3] = molecular target: Adenosine receptors; A1 & A3 (Homo sapiens) (UniProt P30542+P0DMS8); experiment: Selectivity ratio of Ki for human adenosine A1 receptor to Ki for human adenosine A3 receptor; how it was run: as §1

| Ratio Ki (Homo sapiens [1]) | Ratio Ki (Homo sapiens [2]) | Ki (Adenosine receptor A3) [µM] | Ki (Adenosine receptor A2b) [µM] | Ki (Adenosine receptor A2a) [µM] | Ki (Adenosine receptor A1) [µM] | Ratio Ki [3] | Structure (SMILES) |
| --- | --- | --- | --- | --- | --- | --- | --- |
| > 37 | > 0.02 | > 60 | > 20 | 1.6 | 3.4 |  | CC(C)n1cc2c(Cl)nc(NC(=O)c3ccc(F)cc3)nc2n1 |
|  | > 0.03 | > 100 | > 20 | 3.7 | 4.3 |  | Nc1nc(Cl)c2cn(CCc3ccccc3)nc2n1 |
|  | > 77 | 1.3 | > 20 | > 100 | > 100 | > 77 | CCOC(=O)c1nc(NC(=O)c2ccc(C(F)(F)F)cc2)nc2nn(CC(C)(C)C)cc12 |
|  | 0.8 | 13.5 | > 20 | 12 | > 100 | > 7.4 | Cc1ccc(C(=O)Nc2nc(Cl)c3cn(C)nc3n2)cc1 |
|  | 5.8 | 2.8 | > 20 | 16.4 | > 60 | > 21.4 | O=C(Nc1nc(Cl)c2cn(CCc3ccccc3)nc2n1)c1ccc(C(F)(F)F)cc1 |
|  | > 0.09 | > 100 | > 20 | 9.1 | 29.7 |  | Cn1cc2c(Cl)nc(N)nc2n1 |
|  | 0.03 | > 100 | > 10 | 3.3 | 9 |  | CC(C)n1cc2c(Cl)nc(N)nc2n1 |
|  | 1 | 23.6 | > 20 | 24.2 | > 100 | > 4.2 | Cn1cc2c(Cl)nc(NC(=O)c3ccccc3)nc2n1 |
|  | > 15 | 6.6 | > 20 | > 100 | > 100 | > 15 | CC(C)(C)Cn1cc2c(Cl)nc(NC(=O)c3ccc(C(F)(F)F)cc3)nc2n1 |
|  | 0.4 | 5 | > 10 | 2.1 | 11.1 | 2.2 | Cc1ccc(C(=O)Nc2nc(Cl)c3cn(CC(C)(C)C)nc3n2)cc1 |
|  | 0.3 | 5.9 | > 10 | 2.2 | 16.5 | 2.7 | CC(C)(C)Cn1cc2c(Cl)nc(NC(=O)c3ccc(F)cc3)nc2n1 |
|  | > 15.3 | 6.5 | > 20 | > 100 | > 100 | > 15.3 | CC(C)(C)Cn1cc2c(Cl)nc(N(C(=O)c3ccccc3)C(=O)c3ccccc3)nc2n1 |
|  | 4.5 | 6.6 | > 20 | 29.9 | 16.3 | 2.4 | Cn1cc2c(Cl)nc(NC(=O)Cc3ccccc3)nc2n1 |
|  | 6.6 | 1.5 | > 20 | 9.9 | 10.8 | 7.2 | Cc1ccc(C(=O)Nc2nc(Cl)c3cn(CCc4ccccc4)nc3n2)cc1 |
| 91 | 0.01 | > 100 | > 20 | 1.1 | 4.1 |  | Cc1ccc(C(=O)Nc2nc(Cl)c3cn(C(C)C)nc3n2)cc1 |
